Key:
Rattus norvegicus [1] = assay: In vivo inhibition of angiotensin I induced pressor effect after iv administration in rats; format: functional
Procedure, shortened: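 Conscious, unrestrained male Sprague-Dawley rats (225-275 g) with aortic and vena caval catheters, recovered at least 2 weeks. […] Compound was given iv in water or 5% NaHCO3 and responses followed up to 70 min. Maximum inhibition was averaged over four rats per dose; ED50 was interpolated from the maximum-inhibition vs dose plot.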

Rattus norvegicus [2] = assay: In vivo inhibition of angiotensin I induced pressor effect after po administration in rats; format: functional
Procedure, shortened: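 Oral dosing of conscious catheterized male Sprague-Dawley rats (225-275 g) in water, 5% NaHCO3 or 1% agar suspension. Angiotensin I (310 ng/kg iv) pressor responses were followed up to 280 min against pre-dose values, with four rats per dose. ED50 was interpolated from a plot of maximum inhibition vs dose.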

[3] = target: T1, Angiotensin-converting enzyme (Oryctolagus cuniculus, UniProt P12822); assay: In vitro inhibition of angiotensin I converting enzyme in rabbit lung with hippuryl-histidyl-leucine as substrate; format: tissue-based; settings: read-out: I50
T1 sequence (P12822 whole entry): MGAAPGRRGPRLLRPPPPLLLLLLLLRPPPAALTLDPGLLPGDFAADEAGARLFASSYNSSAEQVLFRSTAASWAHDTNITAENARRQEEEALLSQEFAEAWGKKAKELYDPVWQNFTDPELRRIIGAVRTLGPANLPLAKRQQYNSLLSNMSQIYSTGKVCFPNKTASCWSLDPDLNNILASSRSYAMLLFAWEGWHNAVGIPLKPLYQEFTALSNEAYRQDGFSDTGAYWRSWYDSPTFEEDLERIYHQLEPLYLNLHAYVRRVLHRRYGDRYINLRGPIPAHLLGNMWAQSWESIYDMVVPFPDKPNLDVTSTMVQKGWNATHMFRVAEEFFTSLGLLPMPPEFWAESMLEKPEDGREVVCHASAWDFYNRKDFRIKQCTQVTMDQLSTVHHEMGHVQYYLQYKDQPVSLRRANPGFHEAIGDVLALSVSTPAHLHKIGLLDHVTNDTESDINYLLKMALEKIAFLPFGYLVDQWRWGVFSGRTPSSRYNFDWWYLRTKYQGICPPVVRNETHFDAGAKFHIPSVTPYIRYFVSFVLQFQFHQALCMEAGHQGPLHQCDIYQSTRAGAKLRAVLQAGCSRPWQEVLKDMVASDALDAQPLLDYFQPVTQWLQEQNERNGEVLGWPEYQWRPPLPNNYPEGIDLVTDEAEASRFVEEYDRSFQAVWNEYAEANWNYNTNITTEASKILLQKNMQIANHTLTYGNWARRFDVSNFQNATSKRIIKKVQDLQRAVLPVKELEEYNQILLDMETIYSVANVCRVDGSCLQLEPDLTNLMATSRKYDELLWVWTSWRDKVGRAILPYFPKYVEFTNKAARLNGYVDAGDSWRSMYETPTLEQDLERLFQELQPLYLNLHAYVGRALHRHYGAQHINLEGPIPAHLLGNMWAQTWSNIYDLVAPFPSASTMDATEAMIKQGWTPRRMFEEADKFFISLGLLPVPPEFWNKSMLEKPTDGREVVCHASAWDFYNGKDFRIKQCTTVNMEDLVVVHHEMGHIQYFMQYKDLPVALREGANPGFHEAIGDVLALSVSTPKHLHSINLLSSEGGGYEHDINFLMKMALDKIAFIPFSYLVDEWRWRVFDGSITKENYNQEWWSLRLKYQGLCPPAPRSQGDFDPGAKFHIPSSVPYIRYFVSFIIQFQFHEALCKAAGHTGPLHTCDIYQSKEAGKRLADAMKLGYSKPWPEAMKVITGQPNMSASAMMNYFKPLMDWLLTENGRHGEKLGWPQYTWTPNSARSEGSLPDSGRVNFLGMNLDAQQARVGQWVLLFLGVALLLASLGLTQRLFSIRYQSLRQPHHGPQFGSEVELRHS
Procedure, shortened: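 Rabbit lung ACE with synthetic substrate hippurylhistidylleucine; the liberated hippuric acid was quantitated spectrophotometrically. Conditions follow the authors' earlier method.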

Rattus norvegicus [4] = assay: In vivo inhibition angiotensin I induced pressor effect after po administration of 5 umol/kg in rats; format: functional
Procedure, shortened: (§1)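 Normotensive catheterized male Sprague-Dawley rats (225-275 g), conscious and unrestrained. Compound was given orally at 5.0 µmol/kg in water, 5% NaHCO3 or 1% agar suspension. Angiotensin I (310 ng/kg iv) pressor responses were compared with pre-dose responses for up to 280 min. Maximum percent inhibition is the mean of four animals.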

Rattus norvegicus [5] = assay: In vivo inhibition angiotensin I induced pressor effect after (5 uML/kg) p.o. administration in rats; format: functional; procedure, shortened: as §1

Row | Structure (SMILES) | ED50 (Rattus norvegicus [1]) | ED50 (Rattus norvegicus [2]) | IC50 [3] | inhibition in vivo at 5 µmol/kg (Rattus norvegicus [4]) | Inhibition (Rattus norvegicus [5])
1 | C[C@H](CS)C(=O)N1CCC[C@H]1C(=O)O [CAPTOPRIL] | 0.092 µmol/kg | 0.73 µmol/kg |  |  | 
2 | NCCCC[C@H](OP(=O)(O)CCCc1ccccc1)C(=O)N1CCC[C@H]1C(=O)O | 0.069 µmol/kg | 2.62 µmol/kg | 190 nM | 67% | 
3 | CC(C)C[C@H](OP(=O)(O)CCCCc1ccccc1)C(=O)N1CCC[C@H]1C(=O)O |  |  | 3800 nM |  | 
4 | CCCCC(C)CP(=O)(O)O[C@@H](CCCCN)C(=O)N1CCC[C@H]1C(=O)O (stereo not given in full) | 0.14 µmol/kg |  | 40 nM | 68% | 
5 | NCCCC[C@H](OP(=O)(O)CCCCC1CCCCC1)C(=O)N1CCC[C@H]1C(=O)O | 0.18 µmol/kg | 2.3 µmol/kg | 55 nM | 68% | 
6 | CCCCCP(=O)(O)O[C@@H](CCCCN)C(=O)N1CCC[C@H]1C(=O)O | 0.071 µmol/kg |  | 27 nM | 57% | 
7 | NCCC[C@H](OP(=O)(O)CCCCc1ccccc1)C(=O)N1CCC[C@H]1C(=O)O | 1 µmol/kg |  | 390 nM | 28% | 
8 | N=C(N)NCCCCC[C@H](OP(=O)(O)CCCCc1ccccc1)C(=O)N1CCC[C@H]1C(=O)O | > 1.5 µmol/kg |  | 32 nM |  | 
9 | NCCCC[C@H](OP(=O)(O)CCCCc1ccccc1)C(=O)N1CCC[C@H]1C(=O)O [CERONAPRIL] | 0.063 µmol/kg | 0.53 µmol/kg | 36 nM |  | 90%
10 | N=C(N)NCCC[C@H](OP(=O)(O)CCCCc1ccccc1)C(=O)N1CCC[C@H]1C(=O)O | 0.12 µmol/kg |  | 19 nM | 40% | 
11 | CCCC[C@H](OP(=O)(O)CCCCc1ccccc1)C(=O)N1CCC[C@H]1C(=O)O | > 1.4 µmol/kg |  | 180 nM |  | 
12 | N=C(N)NCCCC[C@H](OP(=O)(O)CCCCc1ccccc1)C(=O)N1CCC[C@H]1C(=O)O | 0.045 µmol/kg |  | 6.2 nM | 48% | 
13 | NCCCC[C@H](OP(=O)(O)CCCCCc1ccccc1)C(=O)N1CCC[C@H]1C(=O)O | 0.067 µmol/kg |  | 14 nM | 65% | 
14 | NCCCCC(CP(=O)(O)CCCCc1ccccc1)C(=O)N1CCC[C@H]1C(=O)O (stereo not given in full) | 0.18 µmol/kg | 35 µmol/kg | 85 nM |  | 
15 | CCCCCCCCCP(=O)(O)O[C@@H](CCCCN)C(=O)N1CCC[C@H]1C(=O)O | 0.13 µmol/kg |  | 31 nM | 23% | 
16 | CCCCCCCCCCP(=O)(O)O[C@@H](CCCCN)C(=O)N1CCC[C@H]1C(=O)O | 0.17 µmol/kg |  | 95 nM | 2% | 
17 | CC(=O)NCCC[C@H](OP(=O)(O)CCCCc1ccccc1)C(=O)N1CCC[C@H]1C(=O)O | 0.25 µmol/kg |  | 42 nM | 4% | 
18 | NCCCCC[C@H](OP(=O)(O)CCCCc1ccccc1)C(=O)N1CCC[C@H]1C(=O)O | > 1.5 µmol/kg |  | 110 nM |  | 

Row | Structure (SMILES) | ED50 (Rattus norvegicus [1]) | ED50 (Rattus norvegicus [2]) | IC50 [3] | inhibition in vivo at 5 µmol/kg (Rattus norvegicus [4]) | Inhibition (Rattus norvegicus [5])
19 | CCCCCC(C)P(=O)(O)O[C@@H](CCCCN)C(=O)N1CCC[C@H]1C(=O)O (stereo not given in full) | 0.13 µmol/kg |  | 61 nM | 29% | 
20 | C[C@H](OP(=O)(O)CCCCc1ccccc1)C(=O)N1CCC[C@H]1C(=O)O | 0.75 µmol/kg | > 25 µmol/kg | 59 nM |  | 
21 | CCOC(=O)[C@H](CCc1ccccc1)N[C@@H](C)C(=O)N1CCC[C@H]1C(=O)O |  | 0.46 µmol/kg |  |  | 
22 | C[C@H](N[C@@H](CCc1ccccc1)C(=O)O)C(=O)N1CCC[C@H]1C(=O)O [ENALAPRILAT ANHYDROUS] | 0.033 µmol/kg | 5.13 µmol/kg |  |  | 
23 | O=C(O)[C@@H]1CCCN1C(=O)[C@H](CCc1ccccc1)OP(=O)(O)CCCCc1ccccc1 | 29 µmol/kg |  | 640 nM |  | 
24 | NCCCC[C@H](OP(=O)(O)CCc1ccccc1)C(=O)N1CCC[C@H]1C(=O)O | 0.217 µmol/kg | 1.39 µmol/kg | 190 nM | 65% | 
25 | NCCCC[C@H](NP(=O)(O)CCCCc1ccccc1)C(=O)N1CCC[C@H]1C(=O)O | 0.022 µmol/kg | 2.6 µmol/kg | 9 nM |  | 
26 | CCCCCCCP(=O)(O)O[C@@H](CCCCN)C(=O)N1CCC[C@H]1C(=O)O | 0.12 µmol/kg | 0.62 µmol/kg | 19 nM | 75% | 
27 | NCCCC[C@H](OP(=O)(O)CCCCc1cccnc1)C(=O)N1CCC[C@H]1C(=O)O | 0.19 µmol/kg |  | 94 nM | 56% | 
28 | NCCCC[C@H](OP(=O)(O)CCCCc1ccc(F)cc1)C(=O)N1CCC[C@H]1C(=O)O | 0.067 µmol/kg | 0.89 µmol/kg | 31 nM | 81% | 
29 | CC(=O)NCCCC[C@H](OP(=O)(O)CCCCc1ccccc1)C(=O)N1CCC[C@H]1C(=O)O | < 1.4 µmol/kg |  | 180 nM |  | 
30 | C[C@H](NP(=O)(O)CCCCc1ccccc1)C(=O)N1CCC[C@H]1C(=O)O | 0.05 µmol/kg | 25 µmol/kg | 12 nM |  | 
31 | CCCCCCCCP(=O)(O)O[C@@H](CCCCN)C(=O)N1CCC[C@H]1C(=O)O | 0.091 µmol/kg | 1.4 µmol/kg | 38 nM | 83% | 
32 | CCCCP(=O)(O)O[C@@H](CCCCN)C(=O)N1CCC[C@H]1C(=O)O | 0.091 µmol/kg |  | 96 nM | 27% | 
33 | CCCCCCP(=O)(O)O[C@@H](CCCCN)C(=O)N1CCC[C@H]1C(=O)O | 0.036 µmol/kg | 0.94 µmol/kg | 24 nM | 82% | 
34 | C[C@H](CP(=O)(O)CCCCc1ccccc1)C(=O)N1CCC[C@H]1C(=O)O |  |  | 220 nM |  | 
35 | CC(C)CCCP(=O)(O)O[C@@H](CCCCN)C(=O)N1CCC[C@H]1C(=O)O | 0.095 µmol/kg |  | 150 nM | 69% | 

Reference: ChEMBL document CHEMBL1123952, “(Phosphinyloxy)acyl amino acid inhibitors of angiotensin converting enzyme (ACE). 1. Discovery of (S)-1-[6-amino-2-[[hydroxy(4-phenylbutyl)phosphinyl]oxy]-1-oxohexyl]-L -proline a novel orally active inhibitor of ACE” (J Med Chem, 1988)
